The source made the active and inactive calls. No cut-off for these calls is given here.
Legend:
Type in all cases: functional, cell-based
T47D [1] = test: Cytotoxicity against human T47D cells after 72 hrs by SRB assay
[2] = Cytotoxicity against human HuH7 cells after 72 hrs by SRB assay; conditions: Huh-7, 72 h
Summary of the method: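 Sulforhodamine B assay. Cells seeded at 2000–10,000/well and treated the next day in triplicate with ten concentrations (DMSO vehicle, under 1% final) for 24, 48 or 72 h at 37 °C, 5% CO2. Fixed with ice-cold TCA for 1 h at 4 °C, stained with 0.4% SRB in 1% acetic acid, dye solubilized in 10 mM Tris base, A515 read. % inhibition = 100 × (1 − OD drug/OD DMSO). IC50 taken from dose–response curves.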

[3] = Cytotoxicity against human HCT116 cells after 72 hrs by SRB assay; conditions: HCT-116, 72 h
Summary of the method: (§1)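 SRB screen. Cells seeded at 2000–10,000/well and treated next day for 72 h with 40, 20, 10, 5 and 2.5 µM (DMSO under 1%). TCA fixation, 0.4% SRB staining, Tris solubilization, absorbance at 515 nm. Growth inhibition calculated relative to DMSO-only wells. IC50 derived from the five-concentration inhibition percentages.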

HCT-116 = test: Cytotoxicity against human HCT116 cells at 2.5 to 40 uM after 72 hrs by SRB assay; summary of the method: as §1
Huh-7 = test: Cytotoxicity against human HuH7 cells at 2.5 to 40 uM after 72 hrs by SRB assay; summary of the method: as §1
T47D [4] = test: Cytotoxicity against human T47D cells at 2.5 to 40 uM after 72 hrs by SRB assay; summary of the method: as §1

SMILES	IC50 (T47D [1]) [µM]	IC50 [2] [µM]	IC50 [3] [µM]	inhibition (HCT-116)	inhibition (Huh-7)	inhibition (T47D [4])
C1=CC(CCNc2ncnc3[nH]cnc23)CCC1 (stereo not given)	40.3	14.2	12.9	–	–	–
CCOC(=O)Cn1cnc2c(NCc3ccc(Cl)cc3Cl)ncnc21	99.9	–	–	inactive	inactive	–
CCOC(=O)Cn1cnc2c(NCc3cccc(C(F)(F)F)c3)ncnc21	–	–	> 200	–	inactive	inactive
Cc1ccc(S(=O)(=O)n2cnc3c(N4CCC(C)CC4)ncnc32)cc1	22.5	17.8	14.6	–	–	–
Nc1ncnc2c1ncn2CCNCCN1CCCC1	–	–	–	inactive	inactive	inactive
O=c1[nH]cc(F)c(=O)[nH]1 [FLUOROURACIL]	7.9	–	6	–	–	–
CCNCCNCCn1cnc2c(N)ncnc21	–	–	–	inactive	inactive	inactive
CC1CCN(c2ncnc3[nH]cnc23)CC1	–	–	–	inactive	inactive	inactive
OCCNc1ncnc2[nH]cnc12	–	–	–	inactive	inactive	inactive
COc1ccc(CNc2ncnc3c2ncn3S(=O)(=O)c2ccc(C)cc2)cc1	–	–	–	inactive	inactive	inactive
CCOC(=O)Cn1cnc2c(N3CCN(c4ccc(C(F)(F)F)cc4)CC3)ncnc21	–	53.3	72.4	–	–	inactive
Clc1ccc(CNc2ncnc3[nH]cnc23)c(Cl)c1	147	–	–	inactive	inactive	–
Nc1ncnc2c1ncn2CCNCCN1CCOCC1	–	–	–	inactive	inactive	inactive
COc1ccc(CNc2ncnc3[nH]cnc23)cc1	–	–	86.6	–	inactive	inactive
Nc1ncnc2c1ncn2CCN1CCN(CCN2CCOCC2)CC1	–	–	–	inactive	inactive	inactive
CN1CCN(NCCn2cnc3c(N)ncnc32)CC1	–	–	–	inactive	inactive	inactive
Cc1ccc(S(=O)(=O)n2cnc3c(NCc4ccc(F)cc4F)ncnc32)cc1	116	–	–	inactive	inactive	–
Cc1ccc(S(=O)(=O)n2cnc3c(NCc4ccc(Cl)cc4Cl)ncnc32)cc1	47.6	26.9	28.1	–	–	–
Nc1ncnc2c1ncn2CCN1CCN(CCO)CC1	–	–	–	inactive	inactive	inactive

SMILES	IC50 (T47D [1]) [µM]	IC50 [2] [µM]	IC50 [3] [µM]	inhibition (HCT-116)	inhibition (Huh-7)	inhibition (T47D [4])
CCOC(=O)Cn1cnc2c(N3CCN(CCO)CC3)ncnc21	–	–	–	inactive	inactive	inactive
Nc1nc(F)nc2c1ncn2[C@@H]1O[C@H](CO)[C@@H](O)[C@@H]1O [FLUDARABINE]	46.2	60.1	6.6	–	–	–
FC(F)(F)c1cccc(CNc2ncnc3[nH]cnc23)c1	–	68.3	102	–	–	inactive
Cc1ccc(S(=O)(=O)n2cnc3c(Cl)ncnc32)cc1	13.9	20.8	22.8	–	–	–
O=CN1CCN(c2ncnc3[nH]cnc23)CC1	–	–	–	inactive	inactive	inactive
CC(C)NCCNCCn1cnc2c(N)ncnc21	–	–	–	inactive	inactive	inactive
CC1CCN(c2ncnc3c2ncn3C2CCCC2)CC1	21	17.4	16.6	–	–	–
Nc1ncnc2c1ncn2CCNCCNc1ccccc1	–	–	–	inactive	inactive	inactive
Cc1ccc(S(=O)(=O)n2cnc3c(NCCC4C=CCCC4)ncnc32)cc1 (stereo not given)	34.5	9.4	8.7	–	–	–
c1ccc(CN2CCC(Nc3ncnc4[nH]cnc34)CC2)cc1	–	–	–	inactive	inactive	inactive
CN(C)CCNCCn1cnc2c(N)ncnc21	–	–	–	inactive	inactive	inactive
OC[C@H]1O[C@@H](n2cnc3c2N=CNC[C@H]3O)C[C@@H]1O	–	–	–	inactive	inactive	inactive
OCCN1CCN(c2[nH]cnc3ncnc2-3)CC1	–	–	–	inactive	inactive	inactive
c1nc(NC2CC2)c2nc[nH]c2n1	–	–	–	inactive	inactive	inactive
Nc1nc(Cl)nc2c1ncn2[C@H]1C[C@H](O)[C@@H](CO)O1 [CLADRIBINE]	0.7	1.8	0.3	–	–	–
c1ccc(NCCNc2ncnc3[nH]cnc23)cc1	–	–	132	–	inactive	inactive
Cc1ccc(S(=O)(=O)n2cnc3c(NC4CC4)ncnc32)cc1	–	–	–	inactive	inactive	inactive
Fc1ccc(CNc2ncnc3[nH]cnc23)c(F)c1	–	–	–	inactive	inactive	inactive
